{"source": "paper PMC5621377", "about": "(Clinical cancer research : an official journal of the …, 2016)", "key": {"[1]": {"test_system": "patients with Rb+ advanced solid tumors or lymphomas", "experiment": "Phase I dose escalation: DLT and MTD/RDE determination", "format": "in vivo"}, "[2]": {"experiment": "Pharmacokinetics, plasma LC-MS/MS, non-compartmental analysis", "format": "in vivo, human", "how_it_was_run": "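Oral daily dosing at 50–1,200 mg/day. On Cycle 1 Days 1 and 18/21, blood was drawn pre-dose and at 0.5, 1, 2, 4, 6, 8 and 24 h, with further trough days. Parent drug and a metabolite in plasma were measured by validated LC-MS/MS (LLOQ 1.0 ng/mL). Non-compartmental analysis was used. Dose proportionality was fitted as ln(Cmax or AUC0–24) = α + β ln(dose). T1/2,acc came from the accumulation ratio; steady state was judged from troughs.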"}, "[3]": {"test_system": "Ki67 and phosphorylated Rb [pRb]", "experiment": "Pharmacodynamic biomarkers by immunohistochemistry in skin and tumor biopsies", "format": "in vivo, human"}, "[4]": {"test_system": "Rb+ advanced solid tumors or lymphomas", "experiment": "Clinical activity, radiographic response", "format": "in vivo, human", "how_it_was_run": "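Oral test compound given daily on a 3-weeks-on/1-week-off schedule (50–1,200 mg/day) or a continuous 28-day schedule (600 mg/day). Response was assessed by CT or MRI per RECIST 1.0 for solid tumors or IWG criteria for lymphomas. Scans were done at the end of every second cycle for six cycles, then every third cycle, and at end of treatment. Patients receiving at least one dose were included; analyses were descriptive.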"}, "neuroblastoma cell lines": {"test_system": "neuroblastoma cell lines", "conditions": "in vitro, dose-dependent; cited from earlier work"}, "Jeko-1 MCL xenograft": {"test_system": "Jeko-1 MCL xenograft", "conditions": "doses comparable to those achievable in humans; cited from earlier work"}, "[5]": {"conditions": "ref unpublished data; cited from earlier work"}}, "note": "“Also recorded” adds a separate entry of the source."}
{"smiles": "CN(C)C(=O)c1cc2cnc(Nc3ccc(N4CCNCC4)cn3)nc2n1C1CCCC1", "note": "[ribociclib]", "values": [{"measurement": "maximum tolerated dose (MTD)", "setting": "[1]; 3-weeks-on/1-week-off schedule", "value": 900, "unit": "mg/day"}, {"measurement": "recommended dose for expansion (RDE)", "setting": "[1]; human, in vivo, 28 days", "value": 600, "unit": "mg/day"}, {"measurement": "number of dose-limiting toxicities during Cycle 1", "setting": "[1]; in vivo", "value": "Nine"}, {"measurement": "mean effective half-life based on accumulation ratio (T1/2, acc)", "setting": "[2]; at the RDE (600 mg/day 3-weeks-on/1-week-off), oral", "value": 32.6, "unit": "h"}, {"measurement": "dose proportionality of Cmax and AUC", "setting": "[2]; dose range 50–1,200 mg/day", "value": "slightly higher than dose proportional; also recorded: slightly more than proportional to dose"}, {"measurement": "Tmax", "setting": "[2]; human, plasma, po", "value": "1 to 5", "unit": "h"}, {"measurement": "steady state reached by", "setting": "[2]; trough concentrations after repeated daily dosing", "value": "~8", "unit": "days"}, {"measurement": "post-treatment changes in pRb in tumor samples", "setting": "[3]; 16 paired tumor biopsies", "value": "not significant or consistent"}, {"measurement": "change of Ki67 in tumor biopsies", "setting": "[3]; 19 paired tumor biopsies, baseline to Day 15 of Cycle 1 or 2", "value": "reductions of Ki67 from baseline were observed at higher ribociclib doses"}, {"measurement": "change of pRb in skin samples", "setting": "[3]; 46 paired skin biopsies", "value": "Mean decreases of pRb in skin samples were observed at all dose levels"}, {"measurement": "change of Ki67 in skin biopsies", "setting": "[3]; 48 paired skin biopsies, baseline to Day 15 of Cycle 2", "value": "post-treatment reductions of Ki67 were observed across all dose levels"}, {"measurement": "patients with best response of stable disease", "setting": "[4]; 132 patients", "value": 43}, {"measurement": "stable disease as best overall response by RECIST, patients", "setting": "[4]; 132 patients", "value": 41}, {"measurement": "stable disease as best overall response per IWG, patients", "setting": "[4]; 132 patients", "value": "two"}, {"measurement": "partial response rate", "setting": "[4]; 132 patients, RECIST", "value": 2.3, "unit": "%"}, {"measurement": "stable disease as best overall response, rate", "setting": "[4]; RECIST plus IWG, 132 patients", "value": 32.6, "unit": "%"}, {"measurement": "time on therapy", "setting": "[4]; one patient with teratoma, 400 mg/day 3-weeks-on/1-week-off", "value": 100, "unit": "weeks"}, {"measurement": "time on therapy", "setting": "[4]; patient with liposarcoma, 600 mg/day continuous, past cut-off date", "value": 102, "unit": "weeks"}, {"measurement": "concentration with marked accumulation of cells in G0/G1 phase", "setting": "neuroblastoma cell lines", "value": "above 100 nmol/L"}, {"measurement": "tumor response in xenograft", "setting": "Jeko-1 MCL xenograft", "value": "complete regressions"}, {"measurement": "nonclinical toxicity finding, bone marrow", "setting": "[5]", "value": "hypocellularity"}, {"measurement": "nonclinical toxicity finding, cardiac", "setting": "[5]", "value": "prolongation of the average QTc"}, {"measurement": "nonclinical toxicity finding, lymphoid system", "setting": "[5]", "value": "lymphoid depletion"}, {"measurement": "nonclinical toxicity finding, testes", "setting": "[5]", "value": "atrophy"}]}
